Experimental data as given in ChEMBL document CHEMBL4680339, “Synthesis and bioevaluation of N-(3,4,5-trimethoxyphenyl)-1H-pyrazolo[3,4-b]pyridin-3-amines as tubulin polymerization inhibitors with anti-angiogenic effects” (Bioorg Med Chem, 2021).

Legend:
[1] = test system: HCT-116; test: Antiproliferative activity against human HCT-116 cells assessed as reduction in cell growth incubated for 72 hrs by MTT assay; type: functional, cell-based; conditions: HCT-116, 72 h
Method in brief: (§1)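 Log-phase cells seeded at 5 × 10³/well and grown 24 h, then exposed to graded compound concentrations for 72 h. MTT (5 mg/mL) added for 4 h; formazan dissolved in DMSO and absorbance read at 490 nm. IC50 calculated from growth inhibition; means ± SD of triplicate experiments.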

[2] = test system: A549; test: Antiproliferative activity against human A549 cells assessed as reduction in cell growth incubated for 72 hrs by MTT assay; type: functional, cell-based; conditions: A549, 72 h; method in brief: as §1
[3] = test system: HeLa; test: Antiproliferative activity against human HeLa cells assessed as reduction in cell growth incubated for 72 hrs by MTT assay; type: functional, cell-based; method in brief: as §1
[4] = test system: MCF7; test: Antiproliferative activity against human MCF7 cells assessed as reduction in cell growth incubated for 72 hrs by MTT assay; type: functional, cell-based; conditions: MCF7, 72 h; method in brief: as §1
[5] = test system: HepG2; test: Antiproliferative activity against human HepG2 cells assessed as reduction in cell growth incubated for 72 hrs by MTT assay; type: functional, cell-based; conditions: HepG2, 72 h; method in brief: as §1
[6] = test system: WI-38; test: Cytotoxicity against human WI-38 cells assessed as reduction in cell growth incubated for 72 hrs by MTT assay; type: cell-based; conditions: WI-38, 72 h; method in brief: as §1

SMILES | IC50 [1] [µM] | IC50 [2] [µM] | IC50 [3] [µM] | IC50 [4] [µM] | IC50 [5] [µM] | IC50 [6] [µM]
COc1ccc2c(N(CC(F)F)c3cc(OC)c(OC)c(OC)c3)n[nH]c2n1 | 0.47 | 2.42 | 0.17 | 21.7 | 18.8 | 1.69
COc1ccc2c(N(C)c3cc(OC)c(OC)c(OC)c3)nn(C)c2n1 | > 50 | > 50 | 0.59 | > 50 | 2.52 | 22.8
COc1ccc2c(Nc3cc(OC)c(OC)c(OC)c3)nn(C)c2n1 | > 50 | > 50 | 6.07 | > 50 | 6.24 | 2.43
COc1ccc2c(N(Cc3ccccc3)c3cc(OC)c(OC)c(OC)c3)n[nH]c2n1 | 3.37 | > 50 | 3.19 | 10.3 | 7.38 | 1.67
CCCN(c1cc(OC)c(OC)c(OC)c1)c1n[nH]c2nc(OC)ccc12 | 5.97 | > 50 | 0.73 | 1.37 | 6.26 | 2.99
COc1ccc2c(N(c3cc(OC)c(OC)c(OC)c3)C3CCCC3)nn(C3CCCC3)c2n1 | > 50 | > 50 | > 50 | > 50 | > 50 | 138
CCN(c1cc(OC)c(OC)c(OC)c1)c1n[nH]c2nc(OC)ccc12 | 16.7 | 31.2 | 0.7 | 0.81 | 9.64 | 8.03
COc1ccc2c(Nc3cc(OC)c(OC)c(OC)c3)nn(-c3ccccc3)c2n1 | > 50 | > 50 | 22.5 | > 50 | 38.8 | 12.6
